This is an account of results in ChEMBL document CHEMBL4706647, “Development and optimization of halogenated vinyl sulfones as Nrf2 activators for the treatment of Parkinson's disease” (Eur J Med Chem, 2021).

Active and inactive are the calls of the source. The calls are words filed in the database; no cut-off is given here.

One series concerns Mus musculus. In words: Neuroprotective activity in MPTP-induced C57BL/6 mouse model of Parkinson's disease assessed as ability to pull and climb to the top of the hanger at 30 mg/kg, po pretreated for 1 day followed by MPTP challenge and subsequent compound dosing for 2 days measured 6 days post MPTP challenge by coat-hanger test. In kind it is functional, organism-based. The note with it: time 7.0 day. The method in brief:
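Male C57BL/6 mice, 10 weeks old, 23–26 g, n = 10 per group. Dosed 30 mg/kg p.o. for 3 consecutive days in 10% N-methyl-2-pyrrolidone/20% Tween-80 in water. On day 2, MPTP-HCl 20 mg/kg i.p. given four times at 2 h intervals. Coat-hanger (scored 1–5, test done twice) and vertical grid tests run 6 days after MPTP. Brains taken next day for anti-TH immunohistochemistry (1:1000, DAB).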

In series [1] the target is T1, Nuclear factor erythroid 2-related factor 2 (Mus musculus) (UniProt Q60795).
T1 sequence (whole entry): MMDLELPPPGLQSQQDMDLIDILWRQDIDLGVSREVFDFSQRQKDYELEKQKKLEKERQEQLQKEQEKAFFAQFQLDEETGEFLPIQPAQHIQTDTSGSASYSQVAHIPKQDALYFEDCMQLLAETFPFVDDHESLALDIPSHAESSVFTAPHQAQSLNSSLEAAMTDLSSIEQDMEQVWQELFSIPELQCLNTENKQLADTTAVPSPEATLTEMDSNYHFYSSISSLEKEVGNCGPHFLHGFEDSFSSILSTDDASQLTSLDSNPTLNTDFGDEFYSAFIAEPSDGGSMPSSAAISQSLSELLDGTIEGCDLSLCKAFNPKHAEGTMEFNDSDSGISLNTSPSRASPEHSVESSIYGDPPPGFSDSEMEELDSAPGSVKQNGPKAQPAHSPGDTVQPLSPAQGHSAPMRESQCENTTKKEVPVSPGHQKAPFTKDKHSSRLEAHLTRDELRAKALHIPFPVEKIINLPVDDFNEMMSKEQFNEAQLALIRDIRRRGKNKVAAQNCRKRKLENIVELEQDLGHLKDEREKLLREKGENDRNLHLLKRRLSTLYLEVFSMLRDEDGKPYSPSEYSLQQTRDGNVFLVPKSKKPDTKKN
In words: Activation of Nrf2 in mouse BV-2 cells assessed as increase in GCLM expression after 6 hrs by Western blot analysis. In kind it is cell-based. The following applies: filed as activator, dose 0.02-10 µM. The essentials:
(§1)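 BV-2 microglia grown in RPMI-1640 with 10% FBS, penicillin-streptomycin and 2 mM L-glutamine at 37 °C, 5% CO2. Cells exposed to a range of concentrations for 6 h, then HO-1, GCLC, GCLM and SOD1 protein measured by Western blot. Band intensity normalized to β-actin and given as fold of vehicle control. Mean ± SEM, n = 3, three separate experiments.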

Series [2] addresses T1, Nuclear factor erythroid 2-related factor 2 (Mus musculus). In words: Activation of Nrf2 in mouse BV-2 cells assessed as increase in Sod1 mRNA expression after 6 hrs by RT-qPCR analysis. In kind it is cell-based. The following applies: filed as activator, dose 0.03-1 µM. The essentials:
(§2)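 BV-2 cells exposed to a range of concentrations for 6 h. Ho1, Gclc, Gclm and Sod1 mRNA quantified by RT-qPCR and expressed relative to vehicle-treated control. Mean ± SEM, n = 3; Student's t-test.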

Series [3] shares this target. In words: Activation of Nrf2 in mouse BV-2 cells assessed as increase in nuclear Nrf2 levels at 0.5 uM after 6 hrs by Western blot analysis relative to control. In kind it is cell-based. The note with it: filed as activator.
The target in another series is CYP3A4 (Homo sapiens, UniProt P08684). In words: Inhibition of CYP3A4 (unknown origin) assessed as residual activity. The class given is ADME.
The target of series [4] is T1, Nuclear factor erythroid 2-related factor 2 (Mus musculus). Put plainly: Activation of Nrf2 in mouse BV-2 cells assessed as increase in HO1 mRNA expression at 1 uM after 6 hrs by RT-qPCR analysis relative to control. In kind it is cell-based. The note with it: filed as activator. The method in brief:
as §2

The target is the same in series [5]. Put plainly: Activation of Nrf2 in mouse BV-2 cells assessed as increase in Sod1 mRNA expression at 1 uM after 6 hrs by RT-qPCR analysis relative to control. The following applies: filed as activator. The class given is cell-based. The method in brief: as §2
Series [6] has the same target. In words: Activation of Nrf2 in mouse BV-2 cells assessed as increase in Gclm mRNA expression after 6 hrs by RT-qPCR analysis. The class given is cell-based. The following applies: filed as activator, dose 0.03-1 µM. The method in brief:
as §2
On the technique in general: Quantitative PCR measures a nucleic acid by following its amplification.

Series [7] in a line: Cytotoxicity against mouse BV-2 cells assessed cell viability at 0.1 uM measured after 6 hrs by Ez-cytox reagent based assay relative to control. The following applies: read-out: Activity. The method in brief:
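BV-2 cells (1.0 × 10⁴/well) grown 24 h at 37 °C, 5% CO2, then treated 6 h at […]. Viability expressed as percent of control.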

Series [8] concerns the target T1, Nuclear factor erythroid 2-related factor 2 (Mus musculus). In words: Activation of Nrf2 in mouse BV-2 cells assessed as increase in Gclc mRNA expression after 6 hrs by RT-qPCR analysis. The class given is cell-based. The note with it: filed as activator, dose 0.03-1 µM. The essentials: as §2
The target is the same in series [9]. In words: Activation of Nrf2 in mouse BV-2 cells assessed as increase in GCLC expression after 6 hrs by Western blot analysis. The class given is cell-based. The note with it: filed as activator, dose 0.02-10 µM. The essentials:
as §1
Background: A western blot detects proteins with antibodies after separation by electrophoresis.

For series [10] the target is unchanged. In words: Activation of Nrf2 in mouse BV-2 cells assessed as increase in HO1 expression at 10 uM after 6 hrs by Western blot analysis relative to control. In kind it is cell-based. The following applies: filed as activator. The method in brief: as §1
For series [11] the target is unchanged. Put plainly: Activation of Nrf2 in mouse BV-2 cells assessed as increase in Gclm mRNA expression at 1 uM after 6 hrs by RT-qPCR analysis relative to control. In kind it is cell-based. The note with it: filed as activator. The method in brief: as §2
Series [12] shares this target. Put plainly: Activation of Nrf2 in mouse BV-2 cells assessed as increase in HO1 mRNA expression after 6 hrs by RT-qPCR analysis. The following applies: filed as activator, dose 0.03-1 µM. The class given is cell-based. The method in brief: as §2
For series [13] the target is unchanged. In words: Activation of Nrf2 in mouse BV-2 cells assessed as increase in HO1 expression after 6 hrs by Western blot analysis. In kind it is cell-based. The note with it: filed as activator, dose 0.02-10 µM. The method in brief:
as §1

Another series deals with BV-2. In words: Antiinflammatory activity in mouse BV-2 cells assessed as inhibition of LPS-induced iNOS expression at 2 uM preincubated for 6 hrs followed by LPS stimulation and measured after 24 hrs by Western blot analysis. The class given is functional, cell-based. The following applies: time 30.0 hrs. The essentials:
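BV-2 cells pretreated with compound, then stimulated with LPS. iNOS protein measured by Western blot with β-actin as internal control. Mean ± SEM, n = 3, three separate experiments.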

CYP3A4, sequence (P08684 whole entry): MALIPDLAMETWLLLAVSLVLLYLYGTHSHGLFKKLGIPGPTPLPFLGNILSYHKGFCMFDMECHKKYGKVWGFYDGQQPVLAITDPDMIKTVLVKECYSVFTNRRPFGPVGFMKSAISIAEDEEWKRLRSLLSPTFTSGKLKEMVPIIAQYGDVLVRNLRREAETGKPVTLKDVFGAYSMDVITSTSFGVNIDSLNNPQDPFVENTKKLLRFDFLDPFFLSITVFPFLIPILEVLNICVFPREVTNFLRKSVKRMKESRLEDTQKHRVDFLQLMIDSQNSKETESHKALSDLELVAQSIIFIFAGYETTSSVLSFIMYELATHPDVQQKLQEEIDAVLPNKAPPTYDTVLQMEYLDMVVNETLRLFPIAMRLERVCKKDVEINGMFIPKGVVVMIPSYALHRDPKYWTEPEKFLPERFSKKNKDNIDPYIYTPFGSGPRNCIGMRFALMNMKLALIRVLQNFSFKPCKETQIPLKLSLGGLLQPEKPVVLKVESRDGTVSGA

As to `O=S(=O)(/C=C/c1ncccc1Cl)c1ccccc1Cl`, in the series with Mus musculus, the Activity result was “Active”. Moreover, the Activity result in series [1], in series [2], in [6], in series [8], in [9] and in [12] was “Dose-dependent effect” in each case. For the same molecule, in series [13], the Activity result is “Dose-dependent effect”. The fold change (FC) came to 11 in series [3]; 6 in series [4]; 2.5 in [5]; 17.6 in series [10]; 6.9 in series [11]. The activity at CYP3A4 is 91.2%. The viability at 6 h, 0.1 µM in series [7] was 100%. In the series on BV-2, the inhibition result was “Active”.
